Screening results from PubChem.
MPTP block: blocks calcium-induced mitochondrial swelling | isolated mouse mitochondria, Ca2+ swelling absorbance, 30 min | AID 602449 | inhibition, % at 10 µM | hit rate 1.4% among 360,000;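 active = inhibition of 50% or more, scaled per plate between neutral and stimulator controls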
CHOP inh: blocks CHOP induction under ER stress; hit rate 3.8% among 220,000; AID 2732; CHO-K1 CHOP-promoter luciferase, tunicamycin-induced, 15-18 h; inhibition, % at 10 µM;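 active = compounds that reduced the stress-induced luciferase reporter signal by more than about 70% of percent inhibition, limit read from the data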
GRIN3A LBD mod: modulators (binders) of human NR3A ligand-binding domain; NR3A LBD differential scanning fluorimetry, Tm shift; 0% = protein alone, 100% = glycine-bound protein; Tm shift relative to glycine control, % at 25 µM; hit rate 2.5% among 340,000; AID 1259313;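 active = melting temperature shift of at least 10% of the positive control shift, at one fixed dose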
TbMetRS inhib: Trypanosoma brucei MetRS inhibition. purified T. brucei MetRS, ATP depletion, Kinase-Glo luminescence. inhibition, % at 11.9 µM. hit rate 0.4% among 360,000. AID 624268;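 active = inhibition above a per-plate cutoff of the control wells' mean inhibition plus 3 SD, cut at about 5.5% in these data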
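technique = Kinase-Glo luminescence, ATP depletion format | system = purified MetRS (methionyl-tRNA synthetase) enzyme from Trypanosoma brucei | timing = 15 min preincubation, 2 h reaction, all 25 °C | evaluation = percent inhibition versus plate control medians | dosing = single dose, 11.9 µM final nominal, 0.9% final DMSO | also added = substrates ATP, L-methionine and bulk Escherichia coli tRNA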
EBV gp42 block: blocks Epstein-Barr virus glycoprotein 42 binding; hit rate 0.42% among 220,000; AID 1085; inhibition, % (tested at 21.74 µM); Fluorescence polarization binding assay, mP read-out; Q1HVG2; in the data active = inhibition above about 50%
Target sequence (Q1HVG2 whole entry, looked up): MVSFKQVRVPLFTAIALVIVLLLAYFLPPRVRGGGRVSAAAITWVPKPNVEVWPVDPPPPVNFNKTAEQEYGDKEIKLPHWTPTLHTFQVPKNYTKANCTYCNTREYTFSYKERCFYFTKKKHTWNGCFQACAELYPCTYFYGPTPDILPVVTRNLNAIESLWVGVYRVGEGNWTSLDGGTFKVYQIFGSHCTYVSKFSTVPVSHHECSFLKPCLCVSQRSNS
WT yeast gro inh: growth inhibition of WT yeast, mitochondrial fusion screen; mitochondrial fusion phenotypic screen, WT strain; inhibition, % at 10 µM; hit rate 2.1% among 190,000; in the data active = inhibition above about 58%; tested in S. cerevisiae
A number is an active result; i = inactive; nt = no result shown. The list is not random: actives were taken first. Their share in the collection is about 6.4%.

SMILES	MPTP block	CHOP inh	GRIN3A LBD mod	TbMetRS inhib	EBV gp42 block	WT yeast gro inh
CC(C)(C)[C@H]1C=C(C(=O)N2CCN(Cc3ccccc3)CC2)O[C@@H](OCc2ccc(CO)cc2)C1	i	i	i	i	i	72
COc1ccccc1CCc1nnc(CCC(=O)NCC[C@@H]2C[C@@H]3C=C[C@H]2C3)o1	i	i	i	i	i	i
COc1ccc(CCNC(=O)c2cnc(C)cn2)cc1	i	nt	i	i	nt	nt
CC1=C(C(=O)OCC2CCCO2)C(c2coc3ccccc3c2=O)C2=C(CCCC2=O)N1 (stereo not drawn)	i	i	i	i	i	i
COc1ccc(-n2c(C)nc3c(cnn3-c3ccc(C)cc3)c2=O)cc1	i	i	i	i	i	i
COc1ccc(NCC(=O)Nc2cc(S(=O)(=O)N3CCOCC3)ccc2N2CCOCC2)c(OC)c1	i	i	i	i	i	nt
O=C(COC(=O)c1cccc(NS(=O)(=O)/C=C/c2ccccc2)c1)Nc1ccccc1OC(F)F	i	i	19	i	i	i
COc1c(Cl)cc(Cl)cc1/C=N/NC(=O)c1nnn(-c2nonc2N)c1CN1CCC(C)CC1	i	nt	12.2	i	nt	nt
Cc1ccc(CN=c2c([N+](=O)[O-])nn(-c3ccc4c(c3)OCCO4)n2O)cc1	i	i	13	i	i	i
COCCN(CCOC)S(=O)(=O)c1ccc(C(=O)Nc2nc(-c3ccccc3)c(C(=O)c3ccccc3)s2)cc1	i	i	i	i	i	i
Cc1ccc(NS(=O)(=O)c2ccc(NC(=O)c3ccc(Br)o3)cc2)c(C)c1	i	i	10.7	i	i	i
CC1=CC(=C(C#N)c2nc3ccccc3s2)C=C(C)N1c1ccc(F)cc1	i	i	i	i	180	i
Cc1ccc(C2=NNC(=O)C(c3ccc(Cl)cc3)C2)cc1 (stereo not drawn)	i	96	i	i	i	i
O=c1oc2ccccc2cc1-c1cn2cccnc2n1	i	i	i	i	i	i
O=C(Cc1ccccc1)Nc1nc(=O)c2ccccc2s1	i	i	i	i	i	i
C=C(C)C1CC=C(C)/C(=N\NC(=O)CCc2ccccc2)C1 (stereo not drawn)	i	i	i	i	i	i
COc1cccc(NC(=O)CN(C)C(=O)c2oc3c(ccc4ccccc43)c2C)c1	i	nt	17	i	nt	nt
C/C(CC(=O)Nc1ccc(Cl)c(C(F)(F)F)c1)=N\NC(=O)c1cc2ccccc2cc1O	i	i	29.6	i	i	i
Cc1ccc(C(=O)Nc2nccs2)cc1S(=O)(=O)N1CCCCC1	i	i	i	i	i	i
Cc1ccc2[nH]c(=O)c(C(c3nnnn3CC3CCCO3)N3CCCc4ccccc43)cc2c1 (stereo not drawn)	i	i	19	i	i	i
CC1(C)C2CC=C(/C=N/NC(=S)Nc3cccnc3)C1C2 (stereo not drawn)	i	i	i	i	i	i
COc1ccc(N=N/C(=C\O)C(=O)c2cccs2)cc1	i	72	i	i	i	i
O=C(Nc1ccc(NC(=O)C2CC2)cc1)c1cccs1	i	nt	17	i	nt	nt
Cc1ccc(NNC(=O)C(=O)N2CCCCC2)cc1	i	i	i	i	i	64
C=CCSc1nc(N)c2c(C)c(C)sc2n1	i	i	i	i	i	i
SMILES	MPTP block	CHOP inh	GRIN3A LBD mod	TbMetRS inhib	EBV gp42 block	WT yeast gro inh
O=C(Nc1ccc2c(c1)OCO2)c1ccc(Cl)c(S(=O)(=O)N2CCOCC2)c1	i	nt	18	i	nt	nt
COc1cccc(NC(=O)Nc2ccc3nc(C)c(C)nc3c2)c1	i	nt	28	i	nt	nt
O=C1CSC(c2ccc(F)c(F)c2)N1c1ccccc1F (stereo not drawn)	i	nt	i	i	nt	nt
O=C(NNS(=O)(=O)c1ccc([N+](=O)[O-])cc1)c1ccncc1	i	nt	i	i	nt	nt
O=C(CCCCCNc1nc(=S)[nH]c2ccccc12)NCCc1ccc(Cl)cc1	i	83.5	i	i	i	i
O=C(NN/C(=N/S(=O)(=O)c1ccc(Cl)cc1)c1ccccc1)c1cccc(Cl)c1	i	nt	i	i	nt	nt
COC(=O)c1sccc1NC(=O)c1ccc(C)o1	i	i	i	i	i	i
CCOC(=O)C1=C(CC)Nc2ccccc2N=C1NC(=O)c1cc(S(=O)(=O)N(C)C)ccc1Cl	i	i	17	i	i	i
NC(=O)C1CCN(C(=O)c2ccc(Cl)c(S(=O)(=O)NCc3ccco3)c2)CC1	i	nt	i	i	nt	nt
COc1ccc(N(C(=O)CCl)C(C(=O)NCCc2ccccc2)c2cccs2)cc1Cl (stereo not drawn)	i	109.7	i	i	i	i
O=C(N/N=C/c1ccc(O)cc1O)NC12CC3CC(CC(C3)C1)C2	i	nt	i	i	nt	nt
Oc1ccc(Br)cc1-c1ccn[nH]1	i	i	i	i	i	i
Cc1cc(Cl)ccc1OCCCC(=O)OCC(N)=O	i	i	i	i	i	i
Nc1nc2ccc(N3CCOCC3)cc2s1	i	i	12	i	i	i
O=C(Nc1cccc(C(=O)O)c1)/C(=C\c1ccco1)NC(=O)c1ccccc1Cl	i	nt	i	i	nt	nt
Nc1c(NCCCN2CCOCC2)c2ccccc2oc1=O	i	i	11	i	i	i
COc1ccc(S(=O)(=O)/N=C2\C=C(Nc3ccc(O)cc3)C(=O)c3ccccc32)cc1	i	nt	i	i	nt	nt
O=C(NC1CCN(Cc2ccccc2)CC1)c1ccccc1OCc1ccccc1Cl	i	nt	i	i	nt	nt
O=C(CSc1ncn(-c2ccccc2)n1)Nc1ccc2c(c1)OCO2	i	i	13	i	i	i
CC(Oc1ccc(Cl)cc1Cl)C(=O)NCCC1=CCCCC1 (stereo not drawn)	i	90.3	i	i	i	i
CCN(CC)c1nc(C#N)nc(N(CC)CC)n1	i	78.8	i	i	i	i
CCCCNC(=S)NNc1c(Cl)cc(Cl)cc1Cl	i	82	i	i	i	i
Cc1ccc(NCN2C(=O)C(=O)c3ccccc32)nc1	i	i	13.1	i	i	i
COc1ccc(/C=C/C(=O)NC(=S)NCCc2ccc(OC)c(OC)c2)cc1	i	88	i	i	i	i
COc1cc(-c2nc(-c3ccc(Br)o3)no2)cc(OC)c1OC	i	i	i	i	i	i
SMILES	MPTP block	CHOP inh	GRIN3A LBD mod	TbMetRS inhib	EBV gp42 block	WT yeast gro inh
CCc1ccc(C(=O)Nc2nnn(CC)n2)cc1	i	i	i	i	i	i
COc1ccc(N2CCN(C3CC(=O)N(Cc4ccccc4)C3=O)CC2)cc1 (stereo not drawn)	i	i	i	i	i	i
COc1ccc(C(=O)NC(=S)N2CC(C)OC(C)C2)cc1OC (stereo not drawn)	i	i	12	i	i	i
CCN(CC)S(=O)(=O)c1ccc(/C=C/C(=O)Nc2cccc(F)c2)cc1	i	i	i	i	i	i
CCCCOc1ccc(-c2nnn(CC(=O)NCCc3c[nH]c4ccccc34)n2)cc1	i	79	17	i	i	i
CC(=O)c1ccc2noc(-c3ccc(F)cc3)c2c1	i	i	i	i	95	i
O=C(OCc1ccccc1)N1CCC2CC1c1cc(N3CCCCC3)ccc12 (stereo not drawn)	i	nt	i	i	nt	nt
NS(=O)(=O)c1ccc(CNC(=S)Nc2ccc(Cl)c(Cl)c2)cc1	i	i	11.6	i	i	i
